The Cmax is the highest concentration seen after dosing. As usually defined, the efflux ratio is the permeability from basolateral to apical divided by that in the opposite direction, in the common usage. Usually IC50 stands for the point on the concentration scale where inhibition reaches its midpoint. In general, logD refers to lipophilicity at a set pH, counting ionised and neutral species. In general, Papp A→B refers to the apparent permeability from the apical to the basolateral side of a cell layer. What is called clearance is a measure of how efficiently the substance is removed, as volume per time. High values mean efficient removal, low ones inefficient removal. The term fraction unbound denotes the share of the substance not bound to proteins or other matrix. Read a high fraction unbound as much free substance.

These results are taken from ChEMBL document CHEMBL3352721, “Identification, optimization, and pharmacology of acylurea GHS-R1a inverse agonists” (J Med Chem, 2014).

Data set [1] concerns Mus musculus. In words: Increase in food intake in po dosed C57Bl6j mouse free feeding model measured in 2 hrs intervals. The class given is functional, organism-based. Put shortly: (§1)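 Male mice (C57Bl6j, GHSr1-/- or wild-type littermates) were acclimatized 3 weeks to reversed light-dark, then individually housed 7 days and grouped (n=10-12) by baseline intake and body weight. Suspensions in 1% Pluronic F127 or vehicle were gavaged at 10 mL/kg about 1 h before dark onset. Pre-weighed food was reweighed at 2, 4, 6 and 24 h.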

Data set [2] is described as follows: Cmax in CD1 mouse at 2 mg/kg, po by LC-MS/MS method. The class given is ADME, organism-based. On the set-up: dose 2 mg/kg, route oral. Conditions: in vivo. Put shortly: (§2)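 Oral gavage in male HW rats, beagle dogs or CD-1 mice, vehicle Pluronic F127 in water. EDTA plasma was collected over 24 h and quantified by LC/MS/MS after acetonitrile precipitation. Cmax and bioavailability were obtained by non-compartmental analysis against IV data.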

For data set [3], the system named is MDR1. In words: Efflux ratio in MDCK cells expressing MDR1 at 10 uM. It counts as ADME, cell-based, Canis lupus familiaris. Conditions: dog. Put shortly: (§3)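 MDCK-MDR1 monolayers incubated with compound at 10 µM; permeability measured in both A→B and B→A directions, giving Papp A-B (x10^6 cm/s) and the efflux ratio.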
The nature of data set [4]: Ratio of free drug level in homogenized brain to plasma in CD1 mouse measured 6 hrs after oral dosing by LC-MS/MS method. It counts as ADME. Put shortly:
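CD-1 mice dosed PO in 1% Pluronic F127. Drug was measured in homogenized brain and in plasma 6 h after dosing and expressed as a brain:plasma ratio. The free ratio used free fraction measured in mouse plasma and rat brain (brain slice or brain homogenate).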

Data set [5] addresses Growth hormone secretagogue receptor type 1 (Homo sapiens, UniProt Q92847). Nature of the data set: Displacement of [125I]human ghrelin from human GHS-R1a expressed in HEK cell membranes after 60 mins by gamma counting method. On the set-up: species or system HEK293. (In general: In a radioligand displacement assay an active substance lowers the binding of a labelled ligand.)

The nature of data set [6]: Lipophilicity, logD of the compound. It counts as physicochemical. The following applies: octanol/water.
The test system of data set [7] is MDR1. Nature of the data set: Apparent permeability in MDCK cells expressing MDR1 at 10 uM assessed as apical to basolateral side transport. The class given is ADME, cell-based, Canis lupus familiaris. The following applies: dog. Put shortly:
as §3

Data set [8] can be described thus: Ratio of drug level in homogenized brain to plasma in CD1 mouse at 2.7 mg/kg, po measured after 6 hrs by LC-MS/MS method. The class given is ADME, organism-based. On the set-up: dose 2.7 mg/kg, route oral. The following applies: read-out: BPR. Put shortly:
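Brain homogenate and plasma drug levels were taken 6 h after oral dosing, and their ratio was reported. Plasma was assayed by LC/MS/MS after acetonitrile protein precipitation.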

The nature of data set [9]: Ratio of drug level in homogenized brain to plasma in Han-Wistar rat measured 1 hr after iv bolus then iv infusion by LC-MS/MS method. It counts as ADME, organism-based. Conditions: read-out: BPR. Put shortly: (§4)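 Brain:plasma ratio in homogenized brain 1 h after IV bolus followed by IV infusion. The free ratio used free fractions measured in plasma and brain (brain slice method or brain homogenate).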

The nature of data set [10]: Cmax in Han-Wistar rat at 2 mg/kg, po by LC-MS/MS method. It counts as ADME, organism-based. Details: dose 2 mg/kg, route oral. The following applies: in vivo. Put shortly:
as §2

A short description of data set [11]: Ratio of free drug level in homogenized brain to plasma in Han-Wistar rat measured 1 hr after iv bolus then iv infusion by LC-MS/MS method. It counts as ADME, organism-based. Conditions: read-out: BPR. Put shortly: as §4
A short description of data set [12]: Cmax in CD1 mouse at 5 mg/kg, po. On the set-up: dose 5 mg/kg, route oral. It counts as ADME, organism-based. The following applies: in vivo. Put shortly: as §2
Data set [13] in a line: Clearance in Han-Wistar rat at 2 mg/kg, iv. It counts as ADME, organism-based. On the set-up: dose 2 mg/kg, route intravenous. Conditions: in vivo. Put shortly: (§5)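 Male HW rats, beagle dogs or CD-1 mice received an IV bolus in 5% DMSO/95% hydroxypropyl-β-cyclodextrin (30% w/v). EDTA plasma was sampled over 24 h and assayed by LC/MS/MS after acetonitrile protein precipitation. CL and Vss were obtained by non-compartmental analysis.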

For data set [14], the target named is Growth hormone secretagogue receptor type 1 (Rattus norvegicus) (UniProt O08725). Nature of the data set: Displacement of [125I]human ghrelin from rat GHS-R1a expressed in HEK cell membranes after 60 mins by gamma counting method. The following applies: hek293.
Data set [15] in a line: Clearance in CD1 mouse at 2 mg/kg, iv. Details: dose 2 mg/kg, route intravenous. The class given is ADME, organism-based. The following applies: in vivo. Put shortly: as §5
Data set [16] can be described thus: Unbound fraction in Han-Wistar rat plasma. It counts as ADME, cell-free.
Data set [17] in a line: Volume of distribution at steady state in CD1 mouse at 2 mg/kg, iv. It counts as ADME, organism-based. Details: dose 2 mg/kg, route intravenous. Conditions: in vivo, read-out: Vdss. Put shortly: as §5
The nature of data set [18]: Unbound fraction in CD1 mouse plasma. The class given is ADME, cell-free.
Data set [19] can be described thus: Unbound fraction in beagle dog plasma. It counts as ADME, cell-free, Canis lupus familiaris.
A short description of data set [20]: Ratio of plasma concentration in C57Bl6j mouse free feeding model at 30 mg/kg, po after 2 hrs to IC50 for mouse GHS-R1a expressed in HEK cell membranes. Details: dose 30 mg/kg, route oral. Conditions: in vivo. The class given is ADME, organism-based, HEK293. Put shortly: (§6)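 Male mice were kept on a reversed light cycle and given a 1% Pluronic F127 suspension orally (10 mL/kg) about 1 h before dark. Plasma exposure was corrected for mouse plasma protein binding and divided by mouse GHS-R1a binding IC50. Binding was 20 pM [125I]ghrelin displacement on HEK membranes, 60 min rt, pH 7.4, read by gamma counting.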

Data set [21] can be described thus: Ratio of plasma concentration in C57Bl6j mouse free feeding model at 30 mg/kg, po after 1 hr to IC50 for mouse GHS-R1a expressed in HEK cell membranes. It counts as ADME, organism-based, HEK293. Details: dose 30 mg/kg, route oral. Conditions: in vivo. Put shortly:
as §6

Data set [22] in a line: Volume of distribution at steady state in Han-Wistar rat at 2 mg/kg, iv. It counts as ADME, organism-based. Details: dose 2 mg/kg, route intravenous. Conditions: in vivo, read-out: Vdss. Put shortly: as §5
Data set [23] is described as follows: Clearance in beagle dog at 1 mg/kg, iv. It counts as ADME, organism-based, Canis lupus familiaris. Details: dose 1 mg/kg, route intravenous. Conditions: in vivo. Put shortly: as §5
The nature of data set [24]: Oral bioavailability in Han-Wistar rat at 2 mg/kg. The class given is ADME, organism-based. The following applies: Han-Wistar, in vivo. Put shortly:
as §2

Data set [25] in a line: Displacement of [125I]human ghrelin from mouse GHS-R1a expressed in HEK cell membranes after 60 mins by gamma counting method. Conditions: hek293. Put shortly: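 HEK cell membranes stably overexpressing mouse or rat GHS-R1a (4 µg/well) incubated 60 min at rt with 20 pM [125I]human ghrelin and competing compound. Buffer: 50 mM Tris-HCl, 5 mM MgCl2, 0.01% BSA, pH 7.4, plus 10 µM methyl arachidonyl fluorophosphonate. Stopped by filtration over PEI-soaked GF/C filters with ice-cold washes, then gamma counting. IC50 is the mean of ≥2 independent determinations.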

Data set [26] in a line: Oral bioavailability in beagle dog at 1 mg/kg. It counts as ADME, organism-based, Canis lupus familiaris. Conditions: in vivo. Put shortly:
as §2

The nature of data set [27]: Oral bioavailability in CD1 mouse at 5 mg/kg. The class given is ADME, organism-based. Conditions: in vivo. Put shortly: as §2
The nature of data set [28]: Cmax in Han-Wistar rat at 2 mg/kg, po. It counts as ADME, organism-based. On the set-up: dose 2 mg/kg, route oral. Conditions: in vivo. Put shortly: as §2
Data set [29] in a line: Cmax in beagle dog at 1 mg/kg, po. It counts as ADME, organism-based, Canis lupus familiaris. Details: dose 1 mg/kg, route oral. Conditions: in vivo. Put shortly:
as §2

Data set [30] concerns Mus musculus. Nature of the data set: Increase in food intake in po dosed C57Bl6j mouse free feeding model measured over 24 hrs period. The class given is functional. Put shortly: as §1
Data set [31] in a line: Aqueous solubility at pH 7.4 under thermodynamic conditions. Conditions: buffer, read-out: Therm_solubility. The class given is physicochemical. Put shortly:
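Thermodynamic solubility measured from solid samples in aqueous medium at pH 7.4.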

Data set [32] in a line: Ratio of plasma concentration in C57Bl6j mouse free feeding model at 30 mg/kg, po after 6 hrs to IC50 for mouse GHS-R1a expressed in HEK cell membranes. The class given is ADME, organism-based, HEK293. On the set-up: dose 30 mg/kg, route oral. The following applies: in vivo. Put shortly:
as §6

Data set [33] in a line: Volume of distribution at steady state in beagle dog at 1 mg/kg, iv. The class given is ADME, organism-based, Canis lupus familiaris. Details: dose 1 mg/kg, route intravenous. The following applies: in vivo, read-out: Vdss. Put shortly:
as §5

The structures appear in SMILES notation. Converted amounts (≈) assume the structure as drawn. The source made the active and inactive calls. The calls are words filed in the database; no cut-off is given here. Non-standard residues stand in square brackets, D forms with d. Residues, ends and D or L forms follow the SMILES beside them. dTrp(2-Me) = Cc1[nH]c2ccccc2c1C[C@@H](N)C(=O)O

Sequence of Growth hormone secretagogue receptor type 1 (Q92847 whole entry): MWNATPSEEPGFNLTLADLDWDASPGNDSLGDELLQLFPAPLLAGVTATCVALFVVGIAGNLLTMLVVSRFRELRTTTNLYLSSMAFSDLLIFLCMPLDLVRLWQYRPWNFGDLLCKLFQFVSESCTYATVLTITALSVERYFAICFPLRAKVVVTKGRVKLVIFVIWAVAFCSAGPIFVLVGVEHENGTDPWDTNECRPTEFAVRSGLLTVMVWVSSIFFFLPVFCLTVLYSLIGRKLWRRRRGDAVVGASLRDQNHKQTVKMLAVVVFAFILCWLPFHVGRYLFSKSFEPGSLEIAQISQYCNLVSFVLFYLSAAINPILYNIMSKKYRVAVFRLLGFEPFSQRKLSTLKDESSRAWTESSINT
Sequence of Growth hormone secretagogue receptor type 1 (Rattus norvegicus) (O08725 whole entry, looked up): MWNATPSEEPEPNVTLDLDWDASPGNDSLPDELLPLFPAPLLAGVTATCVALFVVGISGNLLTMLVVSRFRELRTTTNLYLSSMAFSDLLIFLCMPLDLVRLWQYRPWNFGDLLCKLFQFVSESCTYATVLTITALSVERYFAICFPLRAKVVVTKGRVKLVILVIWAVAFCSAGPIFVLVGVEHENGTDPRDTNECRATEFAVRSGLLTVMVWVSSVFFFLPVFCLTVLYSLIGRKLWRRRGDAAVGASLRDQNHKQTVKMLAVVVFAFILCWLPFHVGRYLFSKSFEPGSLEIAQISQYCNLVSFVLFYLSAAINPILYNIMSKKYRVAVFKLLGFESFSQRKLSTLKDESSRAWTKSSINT

As to `Cc1[nH]c2ccccc2c1C[C@@H](NC(=O)[C@@H](N)Cc1c[nH]cn1)C(=O)N[C@@H](C)C(=O)N[C@@H](Cc1c[nH]c2ccccc12)C(=O)N[C@H](Cc1ccccc1)C(=O)N[C@@H](CCCCN)C(N)=O` (H-H[dTrp(2-Me)]AW[dF]K-NH2), the outcome in the data set with Mus musculus [1] was Active.

In the case of `CN1CCC(S(=O)(=O)c2ccc3nc(NC(=O)NC(=O)c4cc5c(cc4Cl)CCN5C)sc3c2)CC1`, the Cmax in [2] is 3000 nM. Further, the efflux ratio at 10 µM in the data set on MDR1 [3] worked out at 1.2. Further, the Kp uu at 6 h in data set [4] came out at 0.072. Besides, in [5], the IC50 amounted to 7.2 nM. In data set [6], this compound had a log distribution coefficient (logD) of 2.8. The Papp A→B at 10 µM in the data set on MDR1 [7] was 5.1 ×10⁻⁶ cm/s. Also, the Kp at 6 h in [8] was 0.15.

As for `CCOc1ccc(Cl)c(C(=O)NC(=O)Nc2nc3ccc(S(=O)(=O)CCCN4CCN(C)CC4)cc3s2)c1`, in the data set with MDR1 [3], the efflux ratio at 10 µM worked out at 5. Further, the Kp at 1 h in [9] amounted to 0.052. In addition, in data set [10], the Cmax came to 4.2 µM. For the same compound, the IC50 in data set [5] worked out at 0.31 nM. Also, the log distribution coefficient (logD) in data set [6] turned out to be 2.4. In addition, the Kp uu at 1 h in [11] was determined as 0.52. Also, the Papp A→B at 10 µM in the data set with MDR1 [7] stood at 2.8 ×10⁻⁶ cm/s.

`CN1CCN(CCCS(=O)(=O)c2ccc3nc(NC(=O)NC(=O)c4ccccc4Cl)sc3c2)CC1`: the values for the Cmax in data set [12], in [28] and in data set [29] were 710 nM, 340 nM and 200 nM, respectively. Besides, the figures for the clearance in [13], in data set [15] and in data set [23] were 24 mL/min/kg, 35 mL/min/kg and 8.1 mL/min/kg, respectively. Moreover, the concentration for half-maximal inhibition (IC50) stood at 3.6 nM in data set [14], 1.3 nM in [5] and 4.9 nM in [25]. In the data set with Mus musculus [1], the outcome was Active. Moreover, in the data set on MDR1 [3], the efflux ratio at 10 µM is 4.2. The free fraction (fraction unbound) in data set [16] stood at 0.08; in data set [18] it was 0.13; in [19], 0.096. Further, the figures for the Vd in data set [17], in data set [22] and in [33] were 4.5 L/kg, 4.9 L/kg and 4 L/kg, respectively. In addition, the Ratio is reported as 220 in data set [20], 310 in data set [21] and 20 in [32]. Further, the bioavailability was found to be 125% in data set [24], 51% in data set [26] and 40% in data set [27]. Besides, the logD in data set [6] is 1.8. The apparent permeability from apical to basolateral (Papp A→B) at 10 µM with MDR1 [7] came to 7.1 ×10⁻⁶ cm/s. Besides, the Activity in the data set with Mus musculus [30] worked out at 19%. In addition, in data set [31], the solubility thermodynamic stood at 280 µM (≈ 150 µg/mL).
